We go through eleven compounds from ChEMBL document CHEMBL1121751, “Inhibition of thymidylate synthetase by 5-alkynyl-2'-deoxyuridylates” (J Med Chem, 1981).

The structures appear in SMILES notation. Active and inactive are the calls of the source. No cut-off for these calls is given here.

One series has as its target T1, Thymidylate synthase (Lactobacillus casei, UniProt P00469).
T1 sequence (P00469 whole entry): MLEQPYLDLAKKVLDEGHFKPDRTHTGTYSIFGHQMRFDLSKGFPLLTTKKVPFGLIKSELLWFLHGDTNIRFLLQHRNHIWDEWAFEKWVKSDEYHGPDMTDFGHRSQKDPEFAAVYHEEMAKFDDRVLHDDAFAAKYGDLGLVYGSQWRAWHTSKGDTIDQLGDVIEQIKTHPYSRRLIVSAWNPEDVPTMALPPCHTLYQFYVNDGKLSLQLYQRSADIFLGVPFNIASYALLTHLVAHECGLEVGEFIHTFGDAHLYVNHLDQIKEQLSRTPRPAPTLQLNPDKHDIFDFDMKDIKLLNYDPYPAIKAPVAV
Kind of series: The compound was evaluated for the inhibition of dTMP synthetase from Lactobacillus casei. Set-up: species or system Lacticaseibacillus casei. The method, boiled down: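 dTMP synthetase came from a methotrexate-resistant strain of Lactobacillus casei and was purified. Activity was measured by a reported procedure in standard assay buffer. For time-dependent inactivation, enzyme was preincubated with nucleotide, with or without 0.1 mM CH₂-H₄folate, for up to 2 h. Aliquots were then diluted 10-fold into buffer containing 0.84 mM dUMP and 0.1 mM CH₂-H₄folate, and initial velocity was recorded.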

Series [1] in a line: Compound was tested for cytotoxicity towards (Wild-type and TK-) S49 cells at 0.1 mM; Not cytotoxic. It is filed as cell-based. The following applies: mouse, s49, 100 µM.
The species entered for a further series is Mus musculus. Kind of series: Effect on mutant line lacking dThd kinase (S49/TK at 0.1 mM; No effect. It is filed as functional.
Series [2] is described as follows: Compound was tested for cytotoxicity against Wild-type S49 cells. It is filed as functional, cell-based. As to conditions: Mus musculus.
A short description of series [3]: Effective concentration to inhibit the growth of Wild-type S49 cells. It is filed as functional, cell-based. The following applies: Mus musculus. An outline of the steps:
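Growth-inhibition assay run by a previously reported procedure on wild-type S49 cells, with a thymidine kinase-deficient S49/TK⁻ line tested alongside. The 5-alkynyl-2'-deoxyuridine nucleosides were tested up to 0.1 mM. EC₅₀ is the concentration giving half-maximal growth inhibition.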

On Thymidylate synthase, `CCCCC#Cc1cn([C@H]2C[C@H](O)[C@@H](COP(=O)(O)O)O2)c(=O)[nH]c1=O` had a Ki of 2.6 µM. With `O=c1[nH]c(=O)n([C@H]2C[C@H](O)[C@@H](CO)O2)cc1C#CCO`, the Cytotoxicity result in series [1] is recorded as “Non-toxic”. On Thymidylate synthase, `O=c1[nH]c(=O)n([C@H]2C[C@H](O)[C@@H](COP(=O)(O)O)O2)cc1C#Cc1ccccc1` gave a Ki of 2 µM. In the case of `O=c1[nH]c(=O)n([C@H]2C[C@H](O)[C@@H](CO)O2)cc1C#CCCO`, the Effect result in the series listed under Mus musculus is “inactive”. In addition, the EC50 in series [2] is 70 µM. On Thymidylate synthase, `O=c1[nH]c(=O)n([C@H]2C[C@H](O)[C@@H](COP(=O)(O)O)O2)cc1C#CCCO` displayed a Ki of 1.9 µM. On the same count and under the same terms, with `C#Cc1cn([C@H]2C[C@H](O)[C@@H](COP(=O)(O)O)O2)c(=O)[nH]c1=O` the figure was 0.1 µM. For the compound `CCCCC#Cc1cn([C@H]2C[C@H](O)[C@@H](CO)O2)c(=O)[nH]c1=O`, the Cytotoxicity entry in series [1] is “Non-toxic”.

For `O=c1[nH]c(=O)n([C@H]2C[C@H](O)[C@@H](COP(=O)(O)O)O2)cc1Cl`, the Ki on Thymidylate synthase was 0.2 µM.

For the compound `O=c1[nH]c(=O)n([C@H]2C[C@H](O)[C@@H](CO)O2)cc1C#Cc1ccccc1`, the Cytotoxicity entry in series [1] is “Non-toxic”. For the compound `C#Cc1cn([C@H]2C[C@H](O)[C@@H](CO)O2)c(=O)[nH]c1=O`, the Effect result in the series filed under Mus musculus is “inactive”. Also, the EC50 in series [3] was found to be 0.12 µM. `O=c1[nH]c(=O)n([C@H]2C[C@H](O)[C@@H](COP(=O)(O)O)O2)cc1C#CCO` gave a Ki on Thymidylate synthase of 3 µM.

As a reminder, the Ki is a dissociation constant, usually derived from enzyme kinetics or from competition with a known ligand. A higher Ki goes with weaker binding. Broadly, the EC50 is the concentration that produces a half-maximal response. Read a high EC50 as weaker potency.
